Like-named read-outs stand apart in the source and are kept apart here.
Key:
[1] = target: T1, STAT3 protein (Homo sapiens, UniProt P40763); test: Western blotting of STAT3 degradation in Molm-16 cells; type: cell-based; details: Western blot, Molm-16 and SU-DHL-1 cells
[2] = test system: STAT1, STAT2, STAT4, STAT5A/B, and STAT6 proteins; test: Western blotting analysis of other STAT proteins in Molm-16 and SU-DHL-1 cells; type: cell-based; details: Molm-16 and SU-DHL-1 cell lines
Summary of the method: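 Molm-16 cells were treated for 4 h and SU-DHL-1 cells for 18 h, with test compound at 0.01–10 μM and control compounds at 10 μM. Cells were lysed and run on SDS–PAGE, then transferred to PVDF and blocked 1 h in 5% blocker in TBST. Blots were probed with primary then secondary antibodies against STAT family members and developed by chemiluminescence.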

[3] = target: STAT3 protein (Mus musculus, UniProt P42227); test: Pharmacodynamics in native mouse spleen tissue; type: in vivo; details: single intravenous dose, 25 mg/kg, CD-1 mice
Summary of the method: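 Female CD-1 mice received a single intravenous dose of test compound or vehicle (10% PEG400 + 90% PBS). Mice were euthanized at set time points and spleens harvested. Native spleen lysates were immunoblotted for STAT3.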

[4] = target: T1, STAT3 protein; test: Pharmacodynamics in Molm-16 xenograft tumor tissue; type: in vivo, SCID mice
Summary of the method: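 Molm-16 subcutaneous xenografts were grown in CB.17 SCID mice (3 × 10^6 cells in 5 mg/mL Matrigel). Mice received a single intravenous dose of test compound or vehicle (10% PEG400 + 90% PBS). Animals were euthanized at set time points, including 1 h and 72 h. Tumor lysates were immunoblotted for total STAT3 and pSTAT3Y705.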

[5] = test system: Molm-16 xenograft tumor; test: Antitumor efficacy in the Molm-16 xenograft model; type: in vivo, SCID mice
Summary of the method: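 Molm-16 cells (3 × 10^6) injected subcutaneously in 5 mg/mL Matrigel into CB.17 SCID mice. At an average tumor volume of 150 mm3, mice were randomized and dosed intravenously at 25 or 50 mg/kg three times weekly, or at 50 mg/kg once weekly, for 3 weeks. Vehicle was 10% PEG400 + 90% PBS. Tumors and body weight were measured 2–3 times weekly, with volume = (length × width2)/2.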

[6] = test system: other STAT proteins; details: cited from earlier work
[7] = test system: Molm-16 xenograft tumor; details: 100 mg/kg weekly dosing; cited from earlier work
[8] = 25 or 50 mg/kg three times per week

T1 sequence (P40763 whole entry): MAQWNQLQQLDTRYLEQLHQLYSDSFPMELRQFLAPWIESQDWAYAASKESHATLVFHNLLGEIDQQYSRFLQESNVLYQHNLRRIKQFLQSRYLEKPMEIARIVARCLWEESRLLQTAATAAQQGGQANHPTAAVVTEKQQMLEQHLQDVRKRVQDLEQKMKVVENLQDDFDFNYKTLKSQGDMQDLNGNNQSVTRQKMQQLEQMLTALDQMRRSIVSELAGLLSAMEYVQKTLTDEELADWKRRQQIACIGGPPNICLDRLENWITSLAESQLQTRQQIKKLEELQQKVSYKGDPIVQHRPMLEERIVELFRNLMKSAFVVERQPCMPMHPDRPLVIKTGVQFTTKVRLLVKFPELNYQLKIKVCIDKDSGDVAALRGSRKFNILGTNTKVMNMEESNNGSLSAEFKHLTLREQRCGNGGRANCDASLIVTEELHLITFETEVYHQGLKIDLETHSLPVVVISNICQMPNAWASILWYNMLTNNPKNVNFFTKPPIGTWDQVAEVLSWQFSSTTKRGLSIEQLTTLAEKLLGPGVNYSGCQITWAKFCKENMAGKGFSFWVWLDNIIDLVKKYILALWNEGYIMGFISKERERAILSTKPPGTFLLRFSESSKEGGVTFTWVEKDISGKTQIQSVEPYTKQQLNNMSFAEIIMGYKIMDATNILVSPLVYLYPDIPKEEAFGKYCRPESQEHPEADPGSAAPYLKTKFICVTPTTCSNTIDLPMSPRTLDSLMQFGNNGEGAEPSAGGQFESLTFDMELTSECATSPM
STAT3 protein (Mus musculus, UniProt P42227), sequence (P42227 whole entry): as the sequence (P40763 whole entry) above, with E760D counted along it

## NC(=O)CC[C@H](NC(=O)[C@@H]1CC[C@@H]2CCN(C(=O)CCCCCC#Cc3cccc4c3CN(C3CCC(=O)NC3=O)C4=O)C[C@H](NC(=O)c3cc4cc(C(F)(F)P(=O)(O)O)ccc4[nH]3)C(=O)N21)C(=O)NC(c1ccccc1)c1ccccc1 (stereo partly drawn) [SD-36, ((2-(((5S,8S,10aR)-8-(((S)-5-Amino-1-(benzhydrylamino)-1,5-dioxopentan-2-yl)carbamoyl)-3-(8-(2-(2,6-dioxopiperidin-3-yl)-1-oxoisoindolin-4-yl)oct-7-ynoyl)-6-oxodecahydropyrrolo-[1,2-a][1,5]diazocin-5-yl)carbamoyl)-1H-indol-5-yl)-difluoromethyl)phosphonic Acid]
[1]
  concentration very effective in reducing the level of STAT3 protein: ≥ 0.1 µM
[2]
  selectivity for degradation of STAT3 over other STAT members: > 100 fold
[2]; up to 10 μM
  effect on STAT1, STAT2, STAT4, STAT5A/B, and STAT6 proteins: little or no effect
[3]
  persistence of STAT3 reduction in spleen: more than 48 h
  reducing STAT3 protein in native mouse spleen tissue: very effective
[4]; single dose
  persistence of STAT3 elimination in tumor tissue: > 3 days
[4]; single dose 50 mg/kg, after 1 h
  reduction of total STAT3 and pSTAT3^Y705 proteins in xenograft tumor tissue: > 95%
[5]; 50 mg/kg once weekly for 3 weeks
  tumor response: very effective in inhibition of tumor growth
[5]; [8]
  duration of dosing after which complete tumor regression was achieved: 2 weeks
  persistence of complete tumor regression after termination of the treatment: more than 2 weeks
[5]; 25 or 50 mg/kg three times per week for 3 weeks intravenously
  tumor response: complete tumor regression
[5]; efficacy experiment, Molm-16 xenograft mice
  weight loss or other signs of toxicity: no weight loss or other signs of toxicity
[6]
  affinity to other STAT proteins tested: much weaker affinity
[7]
  tumor response: complete tumor regression
